Source: ChEMBL document CHEMBL3621107, “Ring fusion strategy for synthesis and lead optimization of sulfur-substituted anthra[1,2-c][1,2,5]thiadiazole-6,11-dione derivatives as promising scaffold of antitumor agents” (Eur J Med Chem, 2015)

Legend:
Type in all cases: functional
SK-MEL-2 = assay: Cytotoxicity against human SK-MEL-2 cells assessed as cell growth at 10 uM after 48 hrs by SRB assay relative to control; details: SK-MEL-2, 48 h, read-out: Activity
Outline: (§1)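 First-stage NCI DTP one-dose screen against the 60 human tumour cell line panel. Compounds were tested at a single 10 μM level, and results are given as growth percentage.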

SK-MEL-28 = assay: Cytotoxicity against human SK-MEL-28 cells assessed as cell growth at 10 uM after 48 hrs by SRB assay relative to control; details: SK-MEL-28, 48 h, read-out: Activity; outline: as §1
SK-MEL-5 = assay: Cytotoxicity against human SK-MEL-5 cells assessed as cell growth at 10 uM after 48 hrs by SRB assay relative to control; details: SK-MEL-5, 48 h, read-out: Activity; outline: as §1
UACC-257 = assay: Cytotoxicity against human UACC257 cells assessed as cell growth at 10 uM after 48 hrs by SRB assay relative to control; details: UACC-257, 48 h, read-out: Activity
Outline: (§2)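 NCI-60 one-dose screen run by NCI DTP: each cell line exposed to a single 10 µM dose, and percentage growth recorded against untreated growth.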

IGROV-1 = assay: Cytotoxicity against human IGROV1 cells assessed as cell growth at 10 uM after 48 hrs by SRB assay relative to control; details: IGROV-1, 48 h, read-out: Activity
Outline: (§3)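 First-stage NCI-60 screen by the NCI Developmental Therapeutics Program. Each compound was tested once at a single concentration of 10 μM against the 60-cell-line panel. Growth percentage was reported for each cell line.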

OVCAR-8 = assay: Cytotoxicity against human OVCAR8 cells assessed as cell growth at 10 uM after 48 hrs by SRB assay relative to control; details: OVCAR-8, 48 h, read-out: Activity; outline: as §1
NCI/ADR-RES = assay: Cytotoxicity against human NCI/ADR-RES cells assessed as cell growth at 10 uM after 48 hrs by SRB assay relative to control; details: read-out: Activity; outline: as §1
ACHN = assay: Cytotoxicity against human ACHN cells assessed as cell growth at 10 uM after 48 hrs by SRB assay relative to control; details: read-out: Activity; outline: as §3
CAKI-1 = assay: Cytotoxicity against human Caki1 cells assessed as cell growth at 10 uM after 48 hrs by SRB assay relative to control; details: CAKI-1, 48 h, read-out: Activity; outline: as §3
RXF 393 = assay: Cytotoxicity against human RXF393 cells assessed as cell growth at 10 uM after 48 hrs by SRB assay relative to control; details: RXF 393, 48 h, read-out: Activity; outline: as §1
UO-31 = assay: Cytotoxicity against human UO31 cells assessed as cell growth at 10 uM after 48 hrs by SRB assay relative to control; details: UO-31, 48 h, read-out: Activity; outline: as §2
DU-145 = assay: Cytotoxicity against human DU145 cells assessed as cell growth at 10 uM after 48 hrs by SRB assay relative to control; details: DU-145, 48 h, read-out: Activity; outline: as §3
MCF7 = assay: Cytotoxicity against human MCF7 cells assessed as cell growth at 10 uM after 48 hrs by SRB assay relative to control; details: MCF7, 48 h, read-out: Activity; outline: as §3
MDA-MB-231 = assay: Cytotoxicity against human MDA-MB-231 cells assessed as cell growth at 10 uM after 48 hrs by SRB assay relative to control; details: MDA-MB-231, 48 h, read-out: Activity; outline: as §1
[1] = Cytotoxicity against human Hs578T cells assessed as cell growth at 10 uM after 48 hrs by SRB assay relative to control; details: Hs-578T, read-out: Activity; outline: as §3
RPMI-8226 = assay: Cytotoxicity against human RPMI8226 cells assessed as cell growth at 10 uM after 48 hrs by SRB assay relative to control; details: RPMI-8226, 48 h, read-out: Activity; outline: as §1
A549 = assay: Cytotoxicity against human A549 cells assessed as cell growth at 10 uM after 48 hrs by SRB assay relative to control; details: A549, 48 h, read-out: Activity; outline: as §3
HOP-62 = assay: Cytotoxicity against human HOP62 cells assessed as cell growth at 10 uM after 48 hrs by SRB assay relative to control; details: HOP-62, 48 h, read-out: Activity; outline: as §3
HOP-92 = assay: Cytotoxicity against human HOP92 cells assessed as cell growth at 10 uM after 48 hrs by SRB assay relative to control; details: HOP-92, 48 h, read-out: Activity; outline: as §3
NCI-H226 = assay: Cytotoxicity against human NCI-H226 cells assessed as cell growth at 10 uM after 48 hrs by SRB assay relative to control; details: NCI-H226, 48 h, read-out: Activity; outline: as §1
NCI-H460 = assay: Cytotoxicity against human NCI-H460 cells assessed as cell growth at 10 uM after 48 hrs by SRB assay relative to control; details: NCI-H460, 48 h, read-out: Activity; outline: as §1
NCI-H522 = assay: Cytotoxicity against human NCI-H522 cells assessed as cell growth at 10 uM after 48 hrs by SRB assay relative to control; details: NCI-H522, 48 h, read-out: Activity; outline: as §1
COLO 205 = assay: Cytotoxicity against human COLO205 cells assessed as cell growth at 10 uM after 48 hrs by SRB assay relative to control; details: COLO 205, 48 h, read-out: Activity; outline: as §3
HCT-116 = assay: Cytotoxicity against human HCT116 cells assessed as cell growth at 10 uM after 48 hrs by SRB assay relative to control; details: HCT-116, 48 h, read-out: Activity; outline: as §3
HCT-15 = assay: Cytotoxicity against human HCT15 cells assessed as cell growth at 10 uM after 48 hrs by SRB assay relative to control; details: HCT-15, 48 h, read-out: Activity; outline: as §3
KM12 = assay: Cytotoxicity against human KM12 cells assessed as cell growth at 10 uM after 48 hrs by SRB assay relative to control; details: KM12, 48 h, read-out: Activity; outline: as §3
SF-268 = assay: Cytotoxicity against human SF268 cells assessed as cell growth at 10 uM after 48 hrs by SRB assay relative to control; details: SF-268, 48 h, read-out: Activity; outline: as §1
SF-539 = assay: Cytotoxicity against human SF539 cells assessed as cell growth at 10 uM after 48 hrs by SRB assay relative to control; details: SF-539, 48 h, read-out: Activity; outline: as §1

SMILES	growth at 10 µM (SK-MEL-2) [%]	growth at 10 µM (SK-MEL-28) [%]	growth at 10 µM (SK-MEL-5) [%]	growth at 10 µM (UACC-257) [%]	growth at 10 µM (IGROV-1) [%]	growth at 10 µM (OVCAR-8) [%]	growth at 10 µM (NCI/ADR-RES) [%]	growth at 10 µM (ACHN) [%]	growth at 10 µM (RXF 393) [%]	growth at 10 µM (UO-31) [%]	growth at 10 µM (MCF7) [%]	growth at 10 µM (MDA-MB-231) [%]	growth at 10 µM (A549) [%]	growth at 10 µM (HOP-62) [%]	growth at 10 µM (NCI-H226) [%]	growth at 10 µM (NCI-H522) [%]	growth at 10 µM (COLO 205) [%]	growth at 10 µM (HCT-116) [%]	growth at 10 µM (HCT-15) [%]	growth at 10 µM (SF-539) [%]	further results
COc1ccc(Sc2cc3c(c4nsnc24)C(=O)c2ccccc2C3=O)cc1	99.2	116	106	118	103	99.5	97.6	102	109	68.3	93.8	87.6	103	95.2	79.5	95.7	112	94.6	109	93.5	growth at 10 µM (CAKI-1): 108%; growth at 10 µM (DU-145): 112%; growth at 10 µM [1]: 96.7%; growth at 10 µM (RPMI-8226): 101%; growth at 10 µM (HOP-92): 91.4%; growth at 10 µM (NCI-H460): 107%; growth at 10 µM (KM12): 101%; growth at 10 µM (SF-268): 94.8%
CSc1ccc(Sc2cc3c(c4nsnc24)C(=O)c2ccccc2C3=O)cc1	89.3	120	101	110	95.7	97.4	91.8	104	107	67.6	82.9	78.8	105	102	79.7	95.4	117	102	112	96.5	growth at 10 µM (CAKI-1): 99.4%; growth at 10 µM (DU-145): 101%; growth at 10 µM [1]: 96.5%; growth at 10 µM (RPMI-8226): 88.6%; growth at 10 µM (HOP-92): 4.31%; growth at 10 µM (NCI-H460): 106%; growth at 10 µM (KM12): 100%; growth at 10 µM (SF-268): 89.7%
O=C1c2ccccc2C(=O)c2c1cc(Sc1ccc(F)cc1F)c1nsnc21	51.8	79.5	48.5	43.9	–	0.32	-26.2	34.9	36.7	70.3	6.58	-9.73	112	58.5	88.8	61.1	104	-63.1	45.8	58.8	growth at 10 µM (CAKI-1): 24%; growth at 10 µM (DU-145): 41.3%; growth at 10 µM [1]: 50.1%; growth at 10 µM (RPMI-8226): 6.29%; growth at 10 µM (HOP-92): -18.4%; growth at 10 µM (NCI-H460): 83.6%; growth at 10 µM (KM12): 51.8%; growth at 10 µM (SF-268): 8.47%
Cc1cc(C)cc(Sc2cc3c(c4nsnc24)C(=O)c2ccccc2C3=O)c1	108	112	107	116	96.7	92.2	97.5	98	112	69.1	75.8	99.2	107	91	88	106	106	92.3	90.9	94.9	growth at 10 µM (CAKI-1): 91%; growth at 10 µM (DU-145): 122%; growth at 10 µM [1]: 105%; growth at 10 µM (RPMI-8226): 89.1%; growth at 10 µM (HOP-92): 93.5%; growth at 10 µM (NCI-H460): 105%; growth at 10 µM (KM12): 105%; growth at 10 µM (SF-268): 108%
Cc1ccc(Sc2cc3c(c4nsnc24)C(=O)c2ccccc2C3=O)c(C)c1	98.5	119	110	122	95	105	97.8	94.2	106	65.7	79.8	92.3	110	79.3	1.5	96.8	107	94.5	83	100	growth at 10 µM (DU-145): 110%; growth at 10 µM [1]: 99.1%; growth at 10 µM (RPMI-8226): 85.1%; growth at 10 µM (HOP-92): 97.8%; growth at 10 µM (NCI-H460): 102%; growth at 10 µM (KM12): 96.4%; growth at 10 µM (SF-268): 90.6%
CCOc1cccc(Sc2cc3c(c4nsnc24)C(=O)c2ccccc2C3=O)c1	103	112	107	126	94.7	112	102	103	118	76.7	78.8	101	111	91.9	90.5	98.2	106	101	103	93.7	growth at 10 µM (CAKI-1): 84.2%
COc1cccc(Sc2cc3c(c4nsnc24)C(=O)c2ccccc2C3=O)c1	82.6	102	100	104	99.9	97.3	92.7	98.7	124	75.5	72.8	87.1	110	61.8	95.3	82.4	110	85.7	71.9	107	growth at 10 µM (DU-145): 98.9%; growth at 10 µM [1]: 93.8%; growth at 10 µM (RPMI-8226): 52%; growth at 10 µM (HOP-92): 101%; growth at 10 µM (NCI-H460): 100%; growth at 10 µM (KM12): 97.1%; growth at 10 µM (SF-268): 89.8%
O=C1c2ccccc2C(=O)c2c1cc(Sc1cccc(Cl)c1)c1nsnc21	-53.2	25	19	-84.6	-13.5	-22.9	-15.1	-92.5	-27.8	-74.8	-69.4	-29.1	107	42.1	78.1	7.18	106	-67.8	18	-52.7	growth at 10 µM (CAKI-1): -3.69%
